Measured values taken from ChEMBL document CHEMBL3817745, “Structure-Activity Relationship for the 4(3H)-Quinazolinone Antibacterials” (J Med Chem, 2016).
Values after ≈ are worked out from the molar mass of the structure shown.

Experiments:
[1] = Hemolytic activity against human RBC at 64 ug/ml relative to control; assay type: ADME, cell-based, Erythrocyte; conditions: erythrocyte
Summary of the method: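 Hemolysis was measured at a fixed 64 μg/mL on a 10% red-cell suspension from heparinized human blood. Triton-X served as the positive control, and results are given as percent hemolysis.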

Klebsiella pneumoniae = assay: Antibacterial activity against Klebsiella pneumoniae ATCC 700603 incubated for 16 to 20 hrs by microdilution method; assay type: functional
Summary of the method: (§1)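 CLSI broth microdilution. 2-fold serial dilutions were made in cation-adjusted Mueller–Hinton broth, with 5% lysed horse blood added for Streptococcus strains, in triplicate. Inoculum 5×10^5 CFU/mL. Plates incubated 36 °C for 16–20 h. MIC taken as the lowest concentration visibly inhibiting growth.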

Enterococcus faecium = assay: Antibacterial activity against Enterococcus faecium NCTC 7171 incubated for 16 to 20 hrs by microdilution method; assay type: functional; summary of the method: as §1
HepG2 = assay: Cytotoxicity against human HepG2 cells incubated for 16 hrs by XTT assay; assay type: cell-based; conditions: HepG2, 16 h
Summary of the method: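 HepG2 cells were tested with an XTT viability read-out, in triplicate. IC50 was obtained by nonlinear regression.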

Staphylococcus aureus [2] = assay: Antibacterial activity against methicillin-susceptible Staphylococcus aureus ATCC 29213 incubated for 16 to 20 hrs by microdilution method; assay type: functional
Pseudomonas aeruginosa = assay: Antibacterial activity against Pseudomonas aeruginosa […] incubated for 16 to 20 hrs by microdilution method; assay type: functional; summary of the method: as §1
Mus musculus [3] = assay: AUC (0 to last) in ICR mouse peritonitis model infected with methicillin resistant Staphylococcus aureus ATCC 27660 at 10 mg/kg, iv administered as single dose measured up to 8 hrs by UPLC analysis; assay type: ADME, organism-based; set-up: dose 10 mg/kg, time 0 - last, route intravenous; conditions: in vivo, 8 h
Summary of the method: (§2)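 Fast PK: female ICR mice (n = 2 per time point) given single tail-vein iv injection at 5, 10 or 20 mg/kg in 25% DMSO/65% propylene glycol/10% water (2.5, 5 or 10 mg/mL); terminal cardiac blood at 5 min, 40 min, 2, 4, 8 h; plasma analysed by UPLC with internal standard calibration.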

Acinetobacter baumannii = assay: Antibacterial activity against Acinetobacter baumannii ATCC 17961 incubated for 16 to 20 hrs by microdilution method; assay type: functional; summary of the method: as §1
Klebsiella aerogenes = assay: Antibacterial activity against Enterobacter aerogenes ATCC 35029 incubated for 16 to 20 hrs by microdilution method; assay type: functional; summary of the method: as §1
Escherichia coli = assay: Antibacterial activity against Escherichia coli ATCC 25922 incubated for 16 to 20 hrs by microdilution method; assay type: functional; summary of the method: as §1
[4] = system: Staphylococcus epidermidis; assay: Antibacterial activity against Staphylococcus epidermidis ATCC 35547 incubated for 16 to 20 hrs by microdilution method; assay type: functional; summary of the method: as §1
Staphylococcus aureus [5] = assay: Antibacterial activity against vancomycin/methicillin-resistant Staphylococcus aureus VRS1 clinical isolate incubated for 16 to 20 hrs by microdilution method; assay type: functional
Mus musculus [6] = assay: AUC (0 to last) in ICR mouse peritonitis model infected with methicillin resistant Staphylococcus aureus ATCC 27660 at 5 mg/kg, iv administered as single dose measured up to 8 hrs by UPLC analysis; assay type: ADME, organism-based; set-up: dose 5 mg/kg, route intravenous, time 0 - last; conditions: in vivo; summary of the method: as §2
Staphylococcus aureus [7] = assay: Antibacterial activity against mecA-positive multidrug resistant Staphylococcus aureus COL NRS100 incubated for 16 to 20 hrs by microdilution method; assay type: functional
Bacillus cereus = assay: Antibacterial activity against Bacillus cereus ATCC 13061 incubated for 16 to 20 hrs by microdilution method; assay type: functional; summary of the method: as §1
Streptococcus oralis = assay: Antibacterial activity against Streptococcus oralis ATCC 9811 incubated for 16 to 20 hrs by microdilution method; assay type: functional; summary of the method: as §1
Staphylococcus aureus [8] = assay: Antibacterial activity against mecA-positive methicillin/oxacillin/tetracycline-resistant Staphylococcus aureus ATCC 27660 incubated for 16 to 20 hrs by microdilution method; assay type: functional
Staphylococcus aureus [9] = assay: Antibacterial activity against vancomycin/methicillin-resistant Staphylococcus aureus VRS2 clinical isolate incubated for 16 to 20 hrs by microdilution method; assay type: functional
Bacillus licheniformis = assay: Antibacterial activity against Bacillus licheniformis ATCC 12759 incubated for 16 to 20 hrs by microdilution method; assay type: functional; summary of the method: as §1
Streptococcus pyogenes = assay: Antibacterial activity against Streptococcus pyogenes ATCC 49399 incubated for 16 to 20 hrs by microdilution method; assay type: functional; summary of the method: as §1
Enterococcus faecalis [10] = assay: Antibacterial activity against vancomycin-resistant Enterococcus faecalis 99 clinical isolate incubated for 16 to 20 hrs by microdilution method; assay type: functional
Enterococcus faecalis [11] = assay: Antibacterial activity against methicillin-susceptible Enterococcus faecalis ATCC 29212 incubated for 16 to 20 hrs by microdilution method; assay type: functional; summary of the method: as §1
[12] = system: Staphylococcus haemolyticus; assay: Antibacterial activity against Staphylococcus haemolyticus ATCC 29970 incubated for 16 to 20 hrs by microdilution method; assay type: functional
Staphylococcus aureus [13] = assay: Antibacterial activity against mecA-positive multidrug resistant Staphylococcus aureus NRS119 incubated for 16 to 20 hrs by microdilution method; assay type: functional
Staphylococcus aureus [14] = assay: Antibacterial activity against mecA-positive multidrug resistant Staphylococcus aureus NRS120 incubated for 16 to 20 hrs by microdilution method; assay type: functional
Mus musculus [15] = assay: AUC (0 to last) in ICR mouse peritonitis model infected with methicillin resistant Staphylococcus aureus ATCC 27660 at 20 mg/kg, iv administered as single dose measured up to 8 hrs by UPLC analysis; assay type: ADME, organism-based; set-up: dose 20 mg/kg, time 0 - last, route intravenous; conditions: in vivo; summary of the method: as §2

SMILES | Activity [1] | MIC (Klebsiella pneumoniae) | MIC (Enterococcus faecium) | IC50 (HepG2) | MIC (Staphylococcus aureus [2]) | MIC (Pseudomonas aeruginosa) | AUClast (Mus musculus [3]) | MIC (Acinetobacter baumannii) | MIC (Klebsiella aerogenes) | MIC (Escherichia coli) | MIC [4] | MIC (Staphylococcus aureus [5]) | MIC (Staphylococcus aureus [7]) | MIC (Bacillus cereus) | MIC (Streptococcus oralis) | MIC (Staphylococcus aureus [8]) | MIC (Staphylococcus aureus [9]) | MIC (Bacillus licheniformis) | MIC (Streptococcus pyogenes) | MIC (Enterococcus faecalis [10]) | other results
CC(=O)NCc1cccc(-n2c(/C=C/c3ccc(C#N)cc3)nc3ccccc3c2=O)c1 | < 1% | ≥ 16 µg/mL | ≥ 8 µg/mL | 99 µg/mL (≈ 235 µM) | 0.015 µg/mL (≈ 0.0357 µM) | ≥ 16 µg/mL | 142 µg·min/mL | ≥ 16 µg/mL | ≥ 16 µg/mL | ≥ 16 µg/mL | – | – | – | – | – | – | – | – | – | – | –
N#Cc1ccc(/C=C/c2nc3ccccc3c(=O)n2-c2cccc(C(=O)NCCO)c2)cc1 | < 1% | ≥ 16 µg/mL | ≥ 8 µg/mL | 70.2 µg/mL (≈ 161 µM) | 1 µg/mL (≈ 2.29 µM) | ≥ 16 µg/mL | 425 µg·min/mL | ≥ 16 µg/mL | ≥ 16 µg/mL | ≥ 16 µg/mL | – | – | – | – | – | – | – | – | – | – | –
CC(=O)Nc1cccc(-n2c(/C=C/c3ccc(C#N)cc3)nc3ccccc3c2=O)c1 | < 1% | ≥ 16 µg/mL | > 128 µg/mL | 51 µg/mL (≈ 125 µM) | 0.25 µg/mL (≈ 0.615 µM) | ≥ 16 µg/mL | – | ≥ 16 µg/mL | ≥ 16 µg/mL | ≥ 16 µg/mL | 0.06 µg/mL (≈ 0.148 µM) | 4 µg/mL (≈ 9.84 µM) | 1 µg/mL (≈ 2.46 µM) | > 128 µg/mL | > 128 µg/mL | 1 µg/mL (≈ 2.46 µM) | 0.125 µg/mL (≈ 0.308 µM) | > 128 µg/mL | > 128 µg/mL | 64 µg/mL (≈ 157 µM) | AUClast (Mus musculus [6]): 38 µg·min/mL; MIC (Enterococcus faecalis [11]): 128 µg/mL (≈ 315 µM)
N#Cc1ccc(/C=C/c2nc3ccccc3c(=O)n2-c2cccc(O)c2)cc1 | < 1% | ≥ 16 µg/mL | > 128 µg/mL | 53.6 µg/mL (≈ 147 µM) | 0.03 µg/mL (≈ 0.0821 µM) | ≥ 16 µg/mL | – | ≥ 16 µg/mL | ≥ 16 µg/mL | ≥ 16 µg/mL | 0.125 µg/mL (≈ 0.342 µM) | 0.5 µg/mL (≈ 1.37 µM) | 0.25 µg/mL (≈ 0.684 µM) | > 128 µg/mL | > 128 µg/mL | 0.5 µg/mL (≈ 1.37 µM) | 0.06 µg/mL (≈ 0.164 µM) | > 128 µg/mL | > 128 µg/mL | 64 µg/mL (≈ 175 µM) | MIC [12]: 0.125 µg/mL (≈ 0.342 µM); MIC (Staphylococcus aureus [13]): 0.125 µg/mL (≈ 0.342 µM); AUClast (Mus musculus [6]): 26.8 µg·min/mL; MIC (Staphylococcus aureus [14]): 0.125 µg/mL (≈ 0.342 µM); MIC (Enterococcus faecalis [11]): 128 µg/mL (≈ 350 µM)
O=C(O)c1cccc(-n2c(/C=C/c3ccc(F)cc3)nc3ccccc3c2=O)c1 | < 1% | ≥ 16 µg/mL | > 128 µg/mL | 95.5 µg/mL (≈ 247 µM) | 1 µg/mL (≈ 2.59 µM) | ≥ 16 µg/mL | – | ≥ 16 µg/mL | ≥ 16 µg/mL | ≥ 16 µg/mL | 0.125 µg/mL (≈ 0.324 µM) | 8 µg/mL (≈ 20.7 µM) | 8 µg/mL (≈ 20.7 µM) | > 128 µg/mL | 128 µg/mL (≈ 331 µM) | 2 µg/mL (≈ 5.18 µM) | 1 µg/mL (≈ 2.59 µM) | > 128 µg/mL | 128 µg/mL (≈ 331 µM) | > 128 µg/mL | AUClast (Mus musculus [15]): 2560 µg·min/mL; MIC [12]: 0.25 µg/mL (≈ 0.647 µM); MIC (Staphylococcus aureus [14]): 8 µg/mL (≈ 20.7 µM); MIC (Enterococcus faecalis [11]): > 128 µg/mL
CC(=O)Nc1cccc(-n2c(/C=C/c3ccc(F)cc3)nc3ccccc3c2=O)c1 | 3.6% | ≥ 16 µg/mL | ≥ 8 µg/mL | 46.6 µg/mL (≈ 117 µM) | 1 µg/mL (≈ 2.5 µM) | ≥ 16 µg/mL | 284 µg·min/mL | ≥ 16 µg/mL | ≥ 16 µg/mL | ≥ 16 µg/mL | – | – | – | – | – | – | – | – | – | – | –
